Experimental data: PMC11839910 (Nature Communications, 2025)
Values after ≈ are worked out from the molar mass of the structure shown. “Also recorded” adds a separate entry of the source.

Assays:
[1] = target: T1, SOD1^G93A (Homo sapiens, UniProt P00441, G94A); assay: Intact protein LC-MS of covalent drug candidates with purified SOD1^G93A; type: binding
[2] = target: T1, SOD1^G93A; assay: In vivo target engagement
Summary of the method: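 Hemizygous B6SJL-Tg(SOD1*G93A)1Gur/J mice (15–30 weeks, either sex) were dosed in PBS or water (<2% final DMSO): 10 mg/kg IV, 12.5 or 30 mg/kg SC, or 20 mg/kg SC with collection at 1 h. Blood and brain underwent chloroform–ethanol extraction, then intact-protein C4 LC-MS for %TE against a 37% METE. Doses were re-estimated as old dose × (METE/%TE). Duplicate.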

[3] = target: human serum albumin (HSA) (Homo sapiens, UniProt P02768); type: in vitro ADME; conditions: intact protein LC-MS
[4] = Solubility limit in IV dose formulation; type: physicochemical
[5] = tested on: albumin; conditions: cited from earlier work
[6] = target: T1, SOD1^G93A; type: binding; conditions: transgenic ALS^G93A mouse brain homogenate
[7] = tested on: SOD1^G93A mouse model; conditions: cited from earlier work

human serum albumin (HSA), sequence (P02768 25-609): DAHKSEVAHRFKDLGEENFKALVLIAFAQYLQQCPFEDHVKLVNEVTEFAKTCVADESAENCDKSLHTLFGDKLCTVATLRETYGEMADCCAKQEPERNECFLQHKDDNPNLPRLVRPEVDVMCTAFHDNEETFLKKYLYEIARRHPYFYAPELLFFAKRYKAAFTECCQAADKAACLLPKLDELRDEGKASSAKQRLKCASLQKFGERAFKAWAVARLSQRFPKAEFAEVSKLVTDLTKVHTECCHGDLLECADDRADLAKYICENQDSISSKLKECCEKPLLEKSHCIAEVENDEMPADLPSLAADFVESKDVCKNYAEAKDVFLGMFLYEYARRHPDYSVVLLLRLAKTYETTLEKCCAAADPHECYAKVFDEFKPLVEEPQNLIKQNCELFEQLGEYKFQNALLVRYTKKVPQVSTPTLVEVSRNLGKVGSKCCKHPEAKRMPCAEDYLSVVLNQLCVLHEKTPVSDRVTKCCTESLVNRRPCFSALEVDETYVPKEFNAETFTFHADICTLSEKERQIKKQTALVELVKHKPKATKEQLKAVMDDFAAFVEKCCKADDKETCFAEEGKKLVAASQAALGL
T1 sequence (P00441 2-154 G94A limits assumed): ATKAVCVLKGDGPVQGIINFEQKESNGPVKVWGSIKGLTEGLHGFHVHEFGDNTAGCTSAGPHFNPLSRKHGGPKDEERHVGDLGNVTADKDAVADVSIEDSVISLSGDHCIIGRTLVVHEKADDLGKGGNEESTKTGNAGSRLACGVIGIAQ

Structure (SMILES) | proposed MoA confirmed by intact drug-protein mass (D1) [1] | covalent binding to HSA [3] | further results
CCN(CC)C(=S)SSC(=S)N(CC)CC [disulfiram] | shows the predicted molecular mass | showed drug-related mass shifts with HSA | METE reached in vivo (D5) ([2]; at a 20 mg/kg dose imposed by solubility limit): could not be reached; solubility [4]: 4000 µg/mL (≈ 13.5 mM); plasma protein binding via albumin [5]: high plasma protein binding
O=c1c2ccccc2[se]n1-c1ccccc1 [ebselen] | confirms its proposed MoA | showed drug-related mass shifts with HSA | in vitro target engagement in target tissue homogenate (predicted mass shift) [6]: show the predicted mass shifts; METE reached in vivo (D5) ([2]; at ~22% of LD50 (20 mg/kg SC, 1 h)): could not be reached; effect on SOD1 in vivo (modification of SOD1^G93A) ([2]; brain and blood of dosed SOD1^G93A mouse): promoting cysteinylation (in brain) and glutathionylation (in blood); survival [7]: improves survival
C=CC(=O)N1CCC[C@@H](n2nc(-c3ccc(Oc4ccccc4)cc3)c3c(N)ncnc32)C1 [ibrutinib] |  | minimal binding; also recorded: limited, but detectable covalent binding | 
C=CC(=O)N1CCN(c2nc(=O)n(-c3c(C)ccnc3C(C)C)c3nc(-c4c(O)cccc4F)c(F)cc23)[C@@H](C)C1 [sotorasib] |  | negligible binding | 
CN(C)C/C=C/C(=O)Nc1cc2c(Nc3ccc(F)c(Cl)c3)ncnc2cc1O[C@H]1CCOC1 [afatinib] |  | minimal binding; also recorded: limited, but detectable covalent binding | 
N.N.[Cl][Pt][Cl] [cisplatin] | shows the predicted molecular mass |  | 
[O-][S+]1CCCCS1 (stereo not shown) [S-XL6, 1,2-dithiane-1-oxide] | confirms the proposed MoA | negligible binding; also recorded: no detectable HSA binding | in vitro target engagement in target tissue homogenate (predicted mass shift) [6]: show the predicted mass shifts; in vivo target engagement, detection of drug-protein complex ([2]; brain, 1-hr post-dose via SC): successful detection of cross-linked dimer
